The source of these data is PubChem BioAssay AID1424 (The Scripps Research Institute Molecular Screening Center, 2008).

Screen size: about 220,000 compounds; about 390 (0.18%) were called active. The full list was thinned out, with actives kept by preference. Unmarked numbers belong to inactive results.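 How the source made its calls: active means activation above its plate's cutoff, the mean activation of test wells on that plate plus 3 SD (cut at about 19% in these data); inactive means the rest.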

This assay concerns transient receptor potential cation channel N1 (TRPN1/NompC), Danio rerio. The assay is described as follows: TRPN1 activation via calcium influx – cell-based, HEK293, calcium fluorescence, zebrafish, primary screen (AID 1424).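 Further: 0% = DMSO alone and 100% = 87 µM carbachol.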 Particulars: HEK293 zebrafish TRPN1-YFP, Fluo-8 calcium fluorescence; at 3 µM; active compounds read high; 100% = response to 87 µM carbachol. An outline of the steps:
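System: zebrafish TRPN1-YFP in HEK293 cells / Dosing: 3 µM single point / Timing: dye loading 1 h at 37 °C, then 30 min room temperature / Signal: Fluo-8 calcium fluorescence, excitation 470-495 nm, emission 515-575 nm / Read-out basis: percent activation from peak over basal fluorescence ratio, control-normalized / Control set: high carbachol 87 µM, low DMSO alone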
Regarding `O=C(NC(Nc1nc2ccc([N+](=O)[O-])cc2s1)(C(F)(F)F)C(F)(F)F)c1ccccc1`, the activation was 27.4% (active).

As to `Cc1c(Cl)cccc1NC(=O)Nc1ccc(C(=O)N2CCCC2)cc1`, the activation was -0.96%.

Turning to `CCOC(=O)CC1C(=O)NCCN1C(=O)COc1ccc(Br)cc1C` (centres undefined), the activation is -0.63%.

Consider `CC(=O)Nc1ccccc1C(=O)C(=O)Nc1ccc(F)cc1`, for which the activation was 0%.

Consider `COc1ccc(C(=O)NC(=S)NNC(=O)CCc2ccccc2)cc1`, for which the activation is 12%.

On to `O=C(N1CCCCC1)N1CCN(C(=O)N2CCCCC2)CC1`, for which the activation is 1.43%.

In the case of `COc1cc(OC)c(-n2cc(-c3ccc(Cl)cc3)[nH]c2=O)cc1Cl`, the activation is 32.6% (active).

Take `Cc1ccc(CN(C)CC(=O)Nc2cccc([N+](=O)[O-])c2)o1`: the activation is -1.16%.

For the compound `COc1cc(OC)c(C(=O)NC2CCCCCC2)cc1OC`, the activation was 32.1% (active).

For `C/C=N/N(c1ccccc1)c1ccccc1`, the activation was 0.69%.

Regarding `CN(CC(=O)Nc1cccc(F)c1)CC(=O)Nc1cccc([N+](=O)[O-])c1`, the activation was 44.2% (active).

In the case of `O=c1[nH]c2c(c(=O)n1Cc1ccccc1)CCC2`, the activation was -0.42%.

As for `COc1cc(C(=O)OC(C)C(=O)NCC2CCCCC2)cc(NC(=O)c2ccco2)c1OC` (centres undefined), the activation is -0.78%.

Turning to `Cc1ccc(C(=O)Nc2nnc(-c3ccncc3)s2)o1`, the activation was 1.91%.

With `C=CCNC(=O)c1ccccc1NC(=O)c1ccc(Cl)c(S(=O)(=O)Nc2cccc(C)c2C)c1`, the activation was 1.27%.

`CC(CNS(=O)(=O)c1ccc(Br)cc1)CN(C)C` (centres undefined): the activation was 0.45%.

Turning to `CC(=O)c1sc(NC(=O)C2=NN(c3ccccc3)C(=O)CC2)nc1C`, the activation is 0.7%.

Take `CCC(C)NC(=O)c1ccc(N2CCC3(CC2)OCCO3)c([N+](=O)[O-])c1` (centres undefined): the activation is 0.89%.

For the compound `CC1C(=O)NC(=O)C1c1ccccc1` (centres undefined), the activation was 0.95%.

With `CC(NC(=O)COC(=O)c1ccc2c(c1)OCO2)c1ccccc1` (centres undefined), the activation was 1%.

Turning to `COc1cc(OC)cc(C(=O)N[C@H](C(=O)Nc2nc3ccccc3[nH]2)C(C)C)c1`, the activation is -2.24%.

For the compound `CCc1c(O)cc2n(c1=O)-c1ccccc1C2(C)C`, the activation is 1.3%.

For the compound `CN(C)CCOCCOc1ccc(Cl)c2ccccc12`, the activation is 1.52%.

As for `COc1ccc(/C=N/NC(=O)C(C)N(c2ccc(OC)cc2)S(C)(=O)=O)cc1` (centres undefined), the activation is 0.5%.

For `CCn1c(Cc2ccccc2)nnc1SCC(=O)Nc1ccccc1`, the activation was 0.58%.

Turning to `Nc1c(C(=O)c2cccs2)sc2nsc(SCCN3CCCCC3)c12`, the activation is 33.7% (active).

Consider `O=C(COC(=O)c1ccc(F)cc1F)Nc1ncccn1`, for which the activation is -0.68%.

For the compound `Cc1ccc(-n2c(C)cc(/C=N/Nc3ccc([N+](=O)[O-])cn3)c2C)c(C)c1`, the activation is -0.82%.

As to `CCCCC(=O)NNC(=S)NC(=O)C(c1ccccc1)c1ccccc1`, the activation is 84.8% (active).

Consider `CCOc1cc(/C=C2/C(=N)N3OC(C)=CC3=NC2=O)ccc1OC`, for which the activation was -0.5%.

With `CONc1nc2nonc2nc1NOC`, the activation is 2.6%.

Take `COC(=O)c1cc(NC(=O)Cc2ccccc2[N+](=O)[O-])ccc1Cl`: the activation is -1.23%.

For the compound `CC1CN(CCCOc2ccccc2-c2ccccc2)CC(C)O1` (centres undefined), the activation was -1.64%.

For the compound `CNC(=O)c1ccsc1NC(=O)c1ccc(S(=O)(=O)N2CCOCC2)cc1`, the activation is 2.83%.

As for `COCCCNC(=O)CNC(=S)N(Cc1cc(OC)c(OC)c(OC)c1)C1CCCC1`, the activation is 0.25%.

As to `Cc1cc(C)n(C(=O)CCNC(=O)c2ccccc2Cl)n1`, the activation was 0.31%.

Turning to `Cc1ccc(N2C(=O)CC(N3CCSCC3)C2=O)c(C)c1` (centres undefined), the activation is 40.3% (active).

For `COc1cc(OC)c(C(=O)NC2CC(C)(C)NC(C)(C)C2)cc1OC`, the activation was 2.05%.

Take `CC(=O)c1ccc(N2CCN(S(=O)(=O)c3c(C)[nH]c(=O)[nH]c3=O)CC2)cc1`: the activation is 0.25%.

As for `CCN1CCN(CCNC(=O)c2ccc(/C=C3/Sc4ccccc4N(Cc4cccc(C)c4)C3=O)cc2)CC1`, the activation is 4.77%.

For `CC(C)(C)c1cc(NC(=O)NN2CCOCC2)nn1-c1c(Cl)cc(Cl)cc1Cl`, the activation is 0.61%.

Take `CCOc1ccccc1N1CN(Cc2ccccc2)CNC1=S`: the activation was -0.98%.

In the case of `Cc1ccc(NC(=O)Nc2nnc(-c3ccncc3)s2)cc1`, the activation was 20.7% (active).

In the case of `COc1cc(NC(=O)c2cccnc2SC)cc(OC)c1`, the activation is -0.29%.

Regarding `COc1ccc(C(C)=O)cc1COc1ccc(Cl)c(C)c1`, the activation was 0.81%.

On to `CC1(C)CC(=O)C(C2c3ccccc3S(=O)(=O)c3ccccc32)C(=O)C1`, for which the activation was -1.19%.

As for `COc1cc(OC)cc(C(=O)N[C@H](C(=O)OCC(=O)NC(C)c2ccccc2)C(C)C)c1` (some centres undefined), the activation was 46.5% (active).

For `CC1=NN(c2cccc(Cl)c2)C(=O)C12CC(C)=C(C)CS2` (centres undefined), the activation is -0.78%.

Consider `Cc1nn(-c2cc(Cl)ccc2N)c(=O)c2ccccc12`, for which the activation is -1.21%.

`CCOc1cc2[nH]c(=O)n(Cc3ccc(C(=O)NCCCN4CCCC4=O)cc3)c(=O)c2cc1OCC`: the activation was -0.57%.

As for `N#C/C(=C/c1cccc([N+](=O)[O-])c1)c1nnc2n1CCCCC2`, the activation is 2.1%.

As to `NS(=O)(=O)c1ccc(NC(=O)COC(=O)c2ccc(Cl)nc2)cc1`, the activation was 1.46%.

On to `O=C(NNC(=S)NCc1ccco1)C(c1ccccc1)c1ccccc1`, for which the activation is -0.07%.

Turning to `CC1=CC2=NC(=O)/C(=C/c3coc4ccccc4c3=O)C(=N)N2O1`, the activation is 35.5% (active).
